Laboratory results: ChEMBL document CHEMBL1275358, “Synthesis and anticancer activity of new 1-[(5 or 6-substituted 2-alkoxyquinoxalin-3-yl)aminocarbonyl]-4-(hetero)arylpiperazine derivatives” (Bioorg Med Chem, 2010)
Active and inactive are the calls of the source. The rule behind the calls is not given here.

Legend:
MDA-MB-231 [1] = assay: Growth inhibition of human MDA-MB-231 cells at 5 uM after 96 hrs by sulforhodamine B assay relative to control; format: functional; conditions: MDA-MB-231, 96 h
How it was run: (§1)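 MDA-MB-231 cells in DMEM with 10% FBS, 10 mM HEPES, P/S and 2 mM L-glutamine at 37 °C, 5% CO2, were treated in 96-well plates for 96 h, either alone or with a 20 nM co-treatment. They were then TCA-fixed, SRB-stained and read at 530 nm. Results are % growth inhibition versus untreated cells, with 0.5% DMSO as vehicle control, from triplicates in at least two experiments.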

MDA-MB-231 [2] = assay: Growth inhibition of human MDA-MB-231 cells at 3 uM after 96 hrs by sulforhodamine B assay relative to control; format: functional; conditions: MDA-MB-231, 96 h; how it was run: as §1
HCT-15 = assay: Growth inhibition of human HCT15 cells after 96 hrs by sulforhodamine B assay; format: functional, cell-based; conditions: HCT-15, 96 h
How it was run: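 SRB assay with 96 h exposure to a range of concentrations and a DMSO control. Cells were TCA-fixed, SRB-stained and read at 530 nm to give IC50. Cells were kept at 37 °C, 5% CO₂. MDA-MB-231, HCT116, Caki-1, UMRC2 and PANC-1 were grown in DMEM with 10% FBS, HEPES, P/S and glutamine. All other lines were grown in RPMI1640 with 10% FBS, pyruvate, HEPES and P/S.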

HCT-116 [3] = assay: Resistant index, ratio of IC50 for human HCT15 cells to IC50 for human HCT116 cells; format: functional
HCT-116 [4] = assay: Growth inhibition of human HCT116 cells after 96 hrs by sulforhodamine B assay; format: functional, cell-based; conditions: HCT-116, 96 h
How it was run: (§2)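 SRB assay with 96 h exposure to a range of concentrations and a DMSO control. Cells were TCA-fixed, SRB-stained and read at 530 nm to give IC50. Cells were kept at 37 °C, 5% CO₂. All other lines were grown in RPMI1640 with 10% FBS, pyruvate, HEPES and P/S.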

OVCAR-3 = assay: Growth inhibition of human OVCAR-3 cells after 96 hrs by sulforhodamine B assay; format: functional, cell-based; conditions: OVCAR-3, 96 h; how it was run: as §2
A549 = assay: Growth inhibition of human A549 cells after 96 hrs by sulforhodamine B assay; format: functional, cell-based; conditions: A549, 96 h; how it was run: as §2
PC-3 = assay: Growth inhibition of human PC3 cells after 96 hrs by sulforhodamine B assay; format: functional, cell-based; conditions: PC-3, 96 h; how it was run: as §2
SK-MEL-28 = assay: Growth inhibition of human SK-MEL-28 cells after 96 hrs by sulforhodamine B assay; format: functional, cell-based; conditions: SK-MEL-28, 96 h; how it was run: as §2
HepG2 = assay: Growth inhibition of human HepG2 cells after 96 hrs by sulforhodamine B assay; format: functional, cell-based; conditions: HepG2, 96 h; how it was run: as §2
HT-29 = assay: Growth inhibition of human HT-29 cells after 96 hrs by sulforhodamine B assay; format: functional, cell-based; conditions: HT-29, 96 h; how it was run: as §2
MKN-45 = assay: Growth inhibition of human MKN45 cells after 96 hrs by sulforhodamine B assay; format: functional, cell-based; conditions: MKN-45, 96 h; how it was run: as §2
CAKI-1 = assay: Growth inhibition of human Caki1 cells after 96 hrs by sulforhodamine B assay; format: functional, cell-based; conditions: CAKI-1, 96 h; how it was run: as §2
U-251 = assay: Growth inhibition of human U251 cells after 96 hrs by sulforhodamine B assay; format: functional, cell-based; conditions: U-251, 96 h; how it was run: as §2
PANC-1 = assay: Growth inhibition of human PANC1 cells after 96 hrs by sulforhodamine B assay; format: functional, cell-based; conditions: PANC-1, 96 h; how it was run: as §2
MDA-MB-231 [5] = assay: Growth inhibition of human MDA-MB-231 cells after 96 hrs by sulforhodamine B assay; format: functional, cell-based; conditions: MDA-MB-231, 96 h; how it was run: as §2
[6] = Growth inhibition of human UMRC2 cells after 96 hrs by sulforhodamine B assay; format: functional, cell-based; conditions: UMRC2, 96 h; how it was run: as §2
HeLa = assay: Growth inhibition of human HeLa cells after 96 hrs by sulforhodamine B assay; format: functional, cell-based; how it was run: as §2
MDA-MB-231 [7] = assay: Growth inhibition of human MDA-MB-231 cells at 5 nM after 96 hrs by sulforhodamine B assay relative to control; format: functional; conditions: MDA-MB-231, 96 h
MDA-MB-231 [8] = assay: Growth inhibition of human MDA-MB-231 cells at 10 nM after 96 hrs by sulforhodamine B assay relative to control; format: functional; conditions: MDA-MB-231, 96 h
MDA-MB-231 [9] = assay: Cell cycle arrest in human MDA-MB-231 cells assessed as accumulation at G2/M phase at 0.02 to 0.2 uM after 3 to 12 hrs using propidium iodide staining; format: functional, cell-based
MDA-MB-231 [10] = assay: Induction of apoptosis in human MDA-MB-231 cells assessed as DNA fragmentation; format: functional, cell-based
MDA-MB-231 [11] = assay: Induction of apoptosis in human MDA-MB-231 cells assessed as increase of p21 WAF1 protein level at 70 nM after 24 to 72 hrs by Western blotting; format: functional, cell-based
How it was run: (§3)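 MDA-MB-231 cells were exposed to 70 nM for 24, 48 or 72 h alongside untreated controls. After a PBS wash, cells were lysed in 25 mM Tris-HCl pH 7.5, 300 mM NaCl, 1% Triton X-100 with protease inhibitors. Protein was quantified by BCA, run on SDS-PAGE and transferred to nitrocellulose. Blots were probed for p21WAF1, Bcl-2 and Bad, with β-actin as the loading control.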

MDA-MB-231 [12] = assay: Induction of apoptosis in human MDA-MB-231 cells assessed as decrease of Bcl-2 protein level at 70 nM after 24 to 72 hrs by Western blotting; format: functional, cell-based; how it was run: as §3
MDA-MB-231 [13] = assay: Induction of apoptosis in human MDA-MB-231 cells assessed as PARP fragmentation; format: functional, cell-based
MDA-MB-231 [14] = assay: Growth inhibition of human MDA-MB-231 cells at 20 nM after 96 hrs by sulforhodamine B assay relative to control; format: functional; conditions: MDA-MB-231, 96 h
MDA-MB-231 [15] = assay: Growth inhibition of human MDA-MB-231 cells at 0.1 uM after 96 hrs by sulforhodamine B assay relative to control; format: functional; conditions: MDA-MB-231, 96 h
MDA-MB-231 [16] = assay: Growth inhibition of human MDA-MB-231 cells at 0.2 uM after 96 hrs by sulforhodamine B assay relative to control; format: functional; conditions: MDA-MB-231, 96 h

| Structure (SMILES) | IC50 (HCT-116 [4]) [nM] | IC50 (OVCAR-3) [nM] | IC50 (A549) [nM] | IC50 (PC-3) [nM] | IC50 (SK-MEL-28) [nM] | IC50 (HepG2) [nM] | IC50 (HT-29) [nM] | IC50 (MKN-45) [nM] | IC50 (CAKI-1) [nM] | IC50 (U-251) [nM] | IC50 (PANC-1) [nM] | IC50 (MDA-MB-231 [5]) [nM] | IC50 [6] [nM] | IC50 (HeLa) [nM] | also measured |
| --- | --- | --- | --- | --- | --- | --- | --- | --- | --- | --- | --- | --- | --- | --- | --- |
| O=c1[nH]cc(F)c(=O)[nH]1 [FLUOROURACIL] |  |  |  |  |  |  |  |  |  |  |  |  |  |  | inhibition at 5 µM (MDA-MB-231 [1]): 41.6%; inhibition at 3 µM (MDA-MB-231 [2]): 3.3% |
| CC(=O)O[C@H]1C(=O)[C@@]2(C)[C@H]([C@H](OC(=O)c3ccccc3)[C@]3(O)C[C@H](OC(=O)[C@H](O)[C@@H](NC(=O)c4ccccc4)c4ccccc4)C(C)=C1C3(C)C)[C@]1(OC(C)=O)CO[C@@H]1C[C@@H]2O [PACLITAXEL] | 2 |  |  |  |  |  |  |  |  |  |  |  |  |  | IC50 (HCT-15): 140 nM; Ratio IC50 (HCT-116 [3]): 70 |
| COc1cc(OC)cc(N2CCN(C(=O)Nc3nc4c(C)cccc4nc3OC)CC2)c1 | 50 | 39 | 56 | 57 | 64 | 63 | 55 | 57 | 32 | 54 | 54 | 60 | 30 | 62 |  |
| COc1cc(OC)cc(N2CCN(C(=O)Nc3nc4cc(Cl)ccc4nc3OC)CC2)c1 | 68 | 42 | 73 | 76 | 110 | 63 | 79 | 64 | 53 | 56 | 98 | 50 | 65 | 73 |  |
| COc1cc(OC)cc(N2CCN(C(=O)Nc3nc4c(OC)cccc4nc3OC)CC2)c1 | 60 | 44 | 64 | 57 | 68 | 57 | 74 | 52 | 33 | 58 | 42 | 56 | 29 | 63 |  |
| COc1cccc2c1C(=O)c1c(O)c3c(c(O)c1C2=O)C[C@@](O)(C(=O)CO)C[C@@H]3O[C@H]1C[C@H](N)[C@H](O)[C@H](C)O1 [DOXORUBICIN] |  |  |  |  |  |  |  |  |  |  |  |  |  |  | inhibition at 0.005 µM (MDA-MB-231 [7]): 4.2%; inhibition at 0.01 µM (MDA-MB-231 [8]): 59.2% |
| COc1cc(OC)cc(N2CCN(C(=O)Nc3nc4cc(F)ccc4nc3OC)CC2)c1 [SUPINOXIN] | 20 | 12 | 21 | 21 | 20 | 19 | 21 | 20 | 11 | 15 | 21 | 12 | 13 | 21 | Activity (MDA-MB-231 [9]): Active; Activity (MDA-MB-231 [10]): Active; Activity (MDA-MB-231 [11]): Active; IC50 (HCT-15): 21 nM; Activity (MDA-MB-231 [12]): Active; Activity (MDA-MB-231 [13]): Active; Ratio IC50 (HCT-116 [3]): 0.72; inhibition at 0.02 µM (MDA-MB-231 [14]): 14% |
| COc1cc(OC)cc(N2CCN(C(=O)Nc3nc4cc(C)ccc4nc3OC)CC2)c1 | 47 | 23 | 55 | 63 | 47 | 45 | 48 | 40 | 29 | 31 | 70 | 32 | 39 | 51 |  |
| Nc1ccn([C@@H]2O[C@H](CO)[C@@H](O)C2(F)F)c(=O)n1 [GEMCITABINE] |  |  |  |  |  |  |  |  |  |  |  |  |  |  | inhibition at 0.1 µM (MDA-MB-231 [15]): 1%; inhibition at 0.2 µM (MDA-MB-231 [16]): 17.7% |
